ChEMBL document CHEMBL1177884, “1,2-ethane bis-1-amino-4-benzamidine is active against several brain insult and seizure challenges through anti-NMDA mechanisms targeting the 3H-TCP binding site and antioxidant action” (Eur J Med Chem, 2010)
Activity calls are given as the source filed them.

Columns and labels:
[1] = test system: Mus musculus; experiment: Anticonvulsant activity in OF1 mouse assessed as protection against NMDA-induced seizures at 49 mg/kg,; format: functional
Summary of the method: (§1)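 Normally fed OF1 mice. Compound given ip 1 hr before ip NMDA (137 mg/kg). Protection scored as no seizures over 4 hours after NMDA and no death within 48 hours. […] At 49 mg/kg, the read-out was the NMDA seizure threshold.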

[2] = test system: Mus musculus; experiment: Anticonvulsant activity in Swiss mouse assessed as inhibition of maximal electroshock-induced seizures at 30 mg/kg, ip after 4 hrs; format: functional, organism-based; parameters: dose 30 mg/kg
Summary of the method: (§2)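 Mice dosed ip with compound in methylcellulose at 30, 100 or 300 mg/kg. MES or subcutaneous pentylenetetrazol seizure tests run 30 min and 4 h after dosing, and occasionally at 15 min and 1 h.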

[3] = test system: Mus musculus; experiment: Anticonvulsant activity in Swiss mouse assessed as inhibition of maximal electroshock-induced seizures at 30 mg/kg, ip after 30 mins; format: functional, organism-based; parameters: dose 30 mg/kg; summary of the method: as §2
[4] = test system: Mus musculus; experiment: Antinociceptive activity against thermal-stimulus induced pain reflex in OF1 mouse assessed as maximal possible effect at 60 mg/kg, ip after 45 mins by hot plate assay; conditions: route intraperitoneal
[5] = target: Glutamate NMDA receptor; experiment: Displacement of [3H]TCP from NMDA receptor in rat cerebral cortex
[6] = test system: Mus musculus; experiment: Anticonvulsant activity in Swiss mouse assessed as inhibition of maximal electroshock-induced seizures at 100 mg/kg, ip after 30 mins; format: functional, organism-based; parameters: dose 100 mg/kg
Summary of the method: (§3)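 Mice dosed ip with compound in methylcellulose at 30, 100 or 300 mg/kg. MES or subcutaneous pentylenetetrazol seizure tests run 30 min and 4 h after dosing, and occasionally at 15 min and 1 h. Activity scored as the percentage of animals protected, in bands (75–100%, 50–75%, 25–50%, 0–25%, none).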

[7] = test system: Mus musculus; experiment: Neurotoxicity in Swiss mouse assessed as inability of animal to maintain on rotarod […], ip after 4 hr by rotarod test; format: toxicity, organism-based; conditions: in vivo
Summary of the method: (§4)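 Minimal acute neurotoxicity assessed by rotarod: mouse placed on a 1 inch knurled rod rotating at 6 rpm, at 15 min, 30 min, 1 h or 4 h after ip dosing in methylcellulose. Scored as the percentage of animals toxic, in bands (75–100%, 50–75%, 25–50%, 0–25%, none).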

[8] = test system: Mus musculus; experiment: Anticonvulsant activity in Swiss mouse assessed as inhibition of ScPTZ-induced seizures at 100 mg/kg, ip after 30 mins; format: functional, organism-based; parameters: dose 100 mg/kg; summary of the method: as §3
[9] = test system: Mus musculus; experiment: Toxicity in OF1 mouse assessed as rectal temperature at 30 mg/kg; format: organism-based; parameters: dose 30 mg/kg; conditions: in vivo
Summary of the method: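 Rectal temperature measured in mice given 30 mg/kg ip, 1 hr before testing.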

[10] = test system: Mus musculus; experiment: Neurotoxicity in Swiss mouse assessed as inability of animal to maintain on rotarod at 100 mg, ip after 30 mins by rotarod test; format: toxicity, organism-based; conditions: in vivo, 0.5 h; summary of the method: as §4
[11] = test system: Mus musculus; experiment: Anticonvulsant activity in Swiss mouse assessed as inhibition of maximal electroshock-induced seizures at 100 mg/kg, ip after 4 hrs; format: functional, organism-based; parameters: dose 100 mg/kg; summary of the method: as §3
[12] = test system: Mus musculus; experiment: Neurotoxicity in Swiss mouse assessed as inability of animal to maintain on rotarod at 30 mg/kg, ip after 4 hrs by rotarod test; format: toxicity, organism-based; conditions: in vivo
Summary of the method: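 Minimal acute neurotoxicity assessed by rotarod: mouse placed on a 1 inch knurled rod rotating at 6 rpm, at 15 min, 30 min, 1 h or 4 h after ip dosing in methylcellulose.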

[13] = test system: Mus musculus; experiment: Anxiolytic activity against OF1 mouse assessed as increase in number of crossings of photocell activity meter at 10 mg/kg, ip administered 1 hr before testing measured for 3 mins; conditions: route intraperitoneal
[14] = test system: Mus musculus; experiment: Anticonvulsant activity in Swiss mouse assessed as inhibition of ScPTZ-induced seizures at 100 mg/kg, ip after 4 hrs; format: functional, organism-based; parameters: dose 100 mg/kg; summary of the method: as §3
[15] = test system: Mus musculus; experiment: Anxiolytic activity against OF1 mouse assessed as increase in number of crossings of photocell activity meter at 30 mg/kg, ip administered 1 hr before testing measured for 3 mins; conditions: route intraperitoneal
[16] = test system: Mus musculus; experiment: Anticonvulsant activity in Swiss mouse assessed as inhibition of ScPTZ-induced seizures at 30 mg/kg, ip after 30 mins; format: functional, organism-based; parameters: dose 30 mg/kg; summary of the method: as §2
[17] = test system: Mus musculus; experiment: Antinociceptive activity against thermal-stimulus induced pain reflex in OF1 mouse assessed as maximal possible effect at 30 mg/kg, ip after 45 mins by hot plate assay; format: functional; conditions: route intraperitoneal
Summary of the method: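 OF1 mice given compound ip 45 min before testing, then placed on a hot plate at 55 ± 1 °C. Latency to a pain reflex (vocalization, paw lick, hindpaw flick or jump) recorded, with a 30 s cut-off. Latencies converted to % maximum possible effect. Mean ± SD, 6 treated vs 6 untreated mice per dose.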

[18] = test system: Mus musculus; experiment: Anticonvulsant activity against magnesium deprivation mediated audiogenic seizure in OF1 mouse assessed as duration of cunvulsions at 6 mg/kg, ip; format: functional; conditions: route intraperitoneal
[19] = test system: Mus musculus; experiment: Neuroprotective activity against ibotenate-induced focal cerebral injury in Swiss mouse assessed as reduction in size of lesions in white matter at 4 ug/kg, ip; format: functional; parameters: scale not given: the % may be the effect or the level left
Summary of the method: (§5)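 Swiss mouse pups anesthetized with isoflurane, then given 10 µg ibotenate by stereotaxic injection into the right frontoparietal area as two 1 µl boluses. Compound in DMSO given ip at 4 µg/kg; controls received DMSO ip. Brains fixed 5 days later. Lesion maximal diameter in white and cortical grey matter measured on cresyl-violet-stained serial coronal sections, 15 µm thick. ANOVA with Bonferroni test.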

[20] = test system: Mus musculus; experiment: Anticonvulsant activity in Swiss mouse assessed as inhibition of ScPTZ-induced seizures at 100 mg/kg, ip after 1 hr; format: functional; parameters: scale not given: the % may be the effect or the level left; conditions: route intraperitoneal; summary of the method: as §3
[21] = test system: Mus musculus; experiment: Neuroprotective activity against ibotenate-induced focal cerebral injury in Swiss mouse assessed as reduction in size of lesions in grey matter at 4 ug/kg, ip; format: functional; parameters: scale not given: the % may be the effect or the level left; summary of the method: as §5
[22] = test system: Mus musculus; experiment: Anticonvulsant activity against magnesium deprivation mediated audiogenic seizure in OF1 mouse assessed as duration of latency plus wide running period at 6 mg/kg, ip; format: functional; conditions: route intraperitoneal
[23] = test system: Mus musculus; experiment: Anticonvulsant activity in Swiss mouse assessed as inhibition of maximal electroshock-induced seizures at 300 mg/kg, ip after 30 mins; format: functional, organism-based; parameters: dose 300 mg/kg; summary of the method: as §3
[24] = test system: Mus musculus; experiment: Neurotoxicity in Swiss mouse assessed as inability of animal to maintain on rotarod […], ip after 15 mins by rotarod test; format: toxicity, organism-based; conditions: in vivo; summary of the method: as §4
[25] = test system: Mus musculus; experiment: Anticonvulsant activity in Swiss mouse assessed as inhibition of ScPTZ-induced seizures at 300 mg/kg, ip after 4 hrs; format: functional, organism-based; parameters: dose 300 mg/kg; summary of the method: as §3
[26] = test system: Mus musculus; experiment: Anticonvulsant activity in Swiss mouse assessed as inhibition of ScPTZ-induced seizures at 300 mg/kg, ip after 30 mins; format: functional; parameters: scale not given: the % may be the effect or the level left; conditions: route intraperitoneal; summary of the method: as §3
[27] = test system: Mus musculus; experiment: Anticonvulsant activity in Swiss mouse assessed as inhibition of ScPTZ-induced seizures at 100 mg/kg, ip after 15 mins; format: functional; parameters: scale not given: the % may be the effect or the level left; conditions: route intraperitoneal; summary of the method: as §3
[28] = test system: Mus musculus; experiment: Neurotoxicity in Swiss mouse assessed as inability of animal to maintain on rotarod at 300 mg, ip after 30 mins by rotarod test; format: toxicity, organism-based; conditions: in vivo, 0.5 h; summary of the method: as §4
[29] = test system: Mus musculus; experiment: Anxiolytic activity against OF1 mouse assessed as increase in number of crossings of photocell activity meter at 5 mg/kg, ip administered 1 hr before testing measured for 3 mins; conditions: route intraperitoneal
[30] = test system: Mus musculus; experiment: Neurotoxicity in Swiss mouse assessed as inability of animal to maintain on rotarod […], ip after 4 hrs by rotarod test; format: toxicity, organism-based; conditions: in vivo; summary of the method: as §4
[31] = test system: Mus musculus; experiment: Neurotoxicity in Swiss mouse assessed as inability of animal to maintain on rotarod […], ip after 1 hr by rotarod test; format: toxicity, organism-based; conditions: in vivo; summary of the method: as §4
[32] = test system: Mus musculus; experiment: Anticonvulsant activity in Swiss mouse assessed as inhibition of maximal electroshock-induced seizures at 300 mg/kg, ip after 4 hrs; format: functional, organism-based; parameters: dose 300 mg/kg; summary of the method: as §3
[33] = Antioxidant activity assessed as inhibition of pyrogallol autooxidation; format: functional; parameters: concentration or dose not given beside the values; conditions: dose or concentration not given here
Summary of the method: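 Pyrogallol autooxidation followed at 420 nm in pH 7.4 TRIS saline (5 mM TRIS, 50 mM NaCl). Compound at 0.5 mM final, from a 50 mM DMSO stock; DMSO alone served as blank. Reaction started with 0.75 mM pyrogallol. Percent inhibition calculated from rates over the first 2 min. Mean of three separate determinations.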

[34] = test system: Mus musculus; experiment: Anticonvulsant activity in Swiss mouse assessed as inhibition of ScPTZ-induced seizures at 30 mg/kg, ip after 4 hrs; format: functional, organism-based; parameters: dose 30 mg/kg; summary of the method: as §2
[35] = organism: Mus musculus; experiment: Anticonvulsant activity in OF1 mouse assessed as protection against NMDA-induced seizures; format: functional; summary of the method: as §1
[36] = test system: Mus musculus; experiment: Anticonvulsant activity against magnesium deprivation mediated audiogenic seizure in OF1 mouse assessed as duration of recovery at 6 mg/kg, ip; format: functional; conditions: route intraperitoneal

SMILES | Activity [2] | Activity [3] | Activity [6] | Activity [7] | Activity [8] | Activity [10] | Activity [11] | Activity [12] | Activity [14] | Activity [16] | Activity [23] | Activity [24] | Activity [25] | Activity [26] | Activity [28] | Activity [30] | Activity [31] | Activity [32] | inhibition [33] | Activity [34] | further results
N=C(N)c1ccc(NCCNc2ccc(C(=N)N)cc2)cc1 | inactive | inactive | inactive | Non-toxic | inactive | 25% | inactive | Non-toxic | inactive | inactive | inactive | 50% | inactive | 75% | 75% | 25% | 75% | inactive | 36.3% | inactive | Activity [1]: >10%; Activity [4]: 70.33%; IC50 [5]: 1.4 µM; T [9]: 35.7 °C; Activity [13]: 90.5; Activity [15]: 13.3; Activity [17]: 31.17%; Time [18]: 1.4 s; Activity [19]: 69%; Activity [20]: 75%; Activity [21]: 49%; Time [22]: 4.75 s; Activity [27]: 75%; Activity [29]: 103.3; ED50 [35]: 6 mg/kg; Time [36]: 50.3 s
CN(CCN(C)c1ccc(C(=N)N)cc1)c1ccc(C(=N)N)cc1 | inactive | inactive | inactive | Non-toxic | inactive | 25% | inactive | Non-toxic | inactive | inactive | inactive | 50% | inactive | 75% | 75% | Non-toxic | 25% | inactive | 51% | inactive | 
CN(CCNc1ccc(C(=N)N)cc1)c1ccc(C(=N)N)cc1.Cl.Cl | inactive | inactive | inactive | Non-toxic | inactive | 75% | inactive | Non-toxic | inactive | inactive |  |  |  |  | 75% |  |  |  | 17.5% | inactive | 
CCN(CCNc1ccc(C(=N)N)cc1)c1ccc(C(=N)N)cc1.Cl.Cl | inactive | inactive |  |  |  | 75% |  | Non-toxic |  |  |  |  |  |  | 75% |  |  |  | 28.8% | inactive | 
N=C(N)c1ccc(N)cc1 |  |  |  |  |  |  |  |  |  |  |  |  |  |  |  |  |  |  | < 5% |  | 
